Test results taken from ChEMBL document CHEMBL3865796, “Novel (2,6-difluorophenyl)(2-(phenylamino)pyrimidin-4-yl)methanones with restricted conformation as potent non-nucleoside reverse transcriptase inhibitors against HIV-1” (Eur J Med Chem, 2016).

Assays:
[1] = Inhibition of wild type HIV-1 3B reverse transcriptase infected in human MT4 cells assessed as inhibition of viral replication after 5 days by cell titer glo based luciferase reporter gene assay; settings: Human immunodeficiency virus 1, 3B, MT4, 120 h
[2] = Cytotoxicity against human MT4 cells assessed as decrease in cell viability after 5 days by cell titer glo based luciferase reporter gene assay; assay type: toxicity
How it was run: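 Mock-infected MT-4 cells (pre-treated with RPMI) in complete RPMI (10% FBS, 1% P/S) received 1:3 serial DMSO dilutions of compound, further diluted 200-fold into medium, in a 384-well format. Incubated 5 days at 37 °C in a humidified incubator. Viability was read as CellTiter-Glo luminescence. CC50 is the concentration giving a 50% fall in signal, from a sigmoidal dose-response fit.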

[3] = Selectivity index, ratio of CC50 for human MT4 cells to EC50 for wild type HIV-1 3B reverse transcriptase infected in human MT4 cells; assay type: toxicity, cell-based; settings: read-out: Ratio CC50/EC50
[4] = Inhibition of wild type HIV-1 3B reverse transcriptase infected in human MT4 cells assessed as inhibition of virus-induced cytopathic effect after 5 days incubation by Cell Titer Glo luminescence assay; settings: Human immunodeficiency virus 1, 3B

| SMILES | EC50 [1] [µM] | CC50 at 120 h [2] [µM] | selectivity ratio [3] | EC50 [4] [µM] |
| --- | --- | --- | --- | --- |
| N#Cc1ccc(Nc2nc(C(=O)c3ccc(C#N)cc3)ncc2Br)cc1 | 27.7 | > 57 | > 2.06 |  |
| COc1cc(F)c(C(=O)c2nc(Nc3ccc(C#N)cc3Br)ncc2Br)c(F)c1 | 18.9 | > 57 | > 3.02 |  |
| N#Cc1ccc(Nc2nccc(C(=O)c3ccc(C#N)cc3)n2)cc1 | 4.5 | > 57 | > 12.7 |  |
| N#Cc1ccc(C(=O)c2nccc(Cl)n2)cc1 | > 57 | 16.5 | < 0.29 |  |
| COc1cc(F)c(C(=O)c2ccnc(Cl)n2)c(F)c1 | > 57 | > 57 | 1 |  |
| O=C(c1ccnc(Cl)n1)c1c(F)cc(Br)cc1F | > 57 | > 57 | 1 |  |
| N#Cc1ccc(Nc2ccnc(C(O)c3ccc(C#N)cc3)n2)cc1 (stereo not given) | > 57 | > 57 | 1 |  |
| COc1ccc(C(=O)c2nc(Nc3ccc(C#N)cc3)ncc2Br)cc1 | > 57 | 2.45 | < 0.04 |  |
| COc1cc(F)c(C(=O)c2ccnc(Nc3ccc(C#N)cc3)n2)c(F)c1 | 0.004 | > 57 | > 14200 |  |
| COc1ccc(C(=O)c2ccnc(Nc3ccc(C#N)cc3)n2)cc1 | 0.814 | > 57 | > 70 | 0.239 |
| N#Cc1ccc(Nc2ccnc(C(=O)c3ccc(C#N)cc3)n2)cc1 | 43 | > 57 | > 1.33 |  |
| N#Cc1cc(F)c(C(=O)c2ccnc(Cl)n2)c(F)c1 | > 57 | 30.5 | < 0.54 |  |
| O=C(c1ccnc(Cl)n1)c1c(F)cc(F)cc1F | > 57 | 40.1 | < 0.7 |  |
| COc1ccc(C(=O)c2ccnc(Cl)n2)cc1 | > 57 | 39.6 | < 0.69 |  |
| COc1cc(F)c(C(=O)c2nc(Nc3ccc(C#N)cc3)ncc2Br)c(F)c1 | 0.069 | 38.7 | 561 |  |
| N#Cc1ccc(Nc2cc(F)c(C(=O)c3ccnc(Nc4ccc(C#N)cc4)n3)c(F)c2)cc1 | 0.31 | 51.9 | 167 |  |
| N#Cc1ccc(C(=O)c2ccnc(Cl)n2)cc1 | > 57 | 31.9 | < 0.56 |  |
| N#Cc1ccc(Nc2ncc(Br)c(C(=O)c3ccc(C#N)cc3)n2)cc1 | 7.4 | > 57 | > 7.7 |  |
| N#Cc1ccc(Nc2ncc(Br)c(C(=O)c3c(F)cc(O)cc3F)n2)cc1 | > 57 | > 57 | 1 |  |
| N#Cc1ccc(Nc2nccc(C(=O)c3c(F)cc(F)cc3F)n2)cc1 | 0.034 | > 57 | > 1680 |  |
| N#Cc1ccc(Nc2nccc(C(O)c3ccc(C#N)cc3)n2)cc1 (stereo not given) | 3.7 | > 57 | > 15.4 |  |
| N#Cc1ccc(Nc2nccc(C(=O)c3c(F)cc(C#N)cc3F)n2)cc1 | 0.051 | > 57 | > 1120 |  |
| O=C1Nc2ccc(Cl)cc2[C@@](C#CC2CC2)(C(F)(F)F)O1 [EFAVIRENZ] | 0.001 | 20.6 |  |  |
| Cc1cc(C#N)cc(C)c1Oc1nc(Nc2ccc(C#N)cc2)nc(N)c1Br [ETRAVIRINE] |  | 5.88 |  |  |
